In ChEMBL document CHEMBL1140692, “Toward the development of chemoprevention agents. Part II: Chemo-enzymatic synthesis and anti-inflammatory activities of a new class of 5-amino-2-substitutedphenyl-1,3-dioxacycloalkanes” (Bioorg Med Chem, 2007):

How the values were obtained:
[1] = system: Mus musculus; test: Gastrointestinal toxicity in mouse assessed as tail bleeding time at 200 mg/kg, po after 60 mins; assay type: organism-based; set-up: dose 200 mg/kg, route oral; settings: in vivo, 1 h
Procedure, shortened: (§1)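 Male mice (18–22 g) are dosed orally and compared with an NS group. At 30, 45, 60 and 90 min after dosing, each mouse is restrained in a tube holder and a 2-mm cut is made on the tail. Blood is wiped away every 30 s until flow stops, and the time to cessation is recorded.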

[2] = Permeability from basolateral to apical side of human Caco-2 cell membrane; assay type: ADME, cell-based
[3] = system: Mus musculus; test: Gastrointestinal toxicity in mouse assessed as tail bleeding time at 200 mg/kg, po after 30 mins; assay type: organism-based; set-up: dose 200 mg/kg, route oral; settings: in vivo, 0.5 h; procedure, shortened: as §1
[4] = system: Mus musculus; test: Antiinflammatory activity in Kunming mouse assessed as inhibition of xylene-induced ear edema at 10 mg/kg, po after […]rs; assay type: functional
Procedure, shortened: (§2)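 Male Kunming mice receive the agent orally as a suspension in 0.5% CMC; the vehicle group gets CMC alone. After 30 min, 0.03 ml xylene is applied to both surfaces of the right ear, and the left ear serves as control. At 2 h, mice are killed and 7-mm ear punches are weighed. Edema is taken as right minus left punch weight, and inhibition is calculated versus vehicle. n = 11; ANOVA.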

[5] = system: Mus musculus; test: Antiinflammatory activity in Kunming mouse assessed as inhibition of xylene-induced ear edema at 20 mg/kg, po after […]rs; assay type: functional; procedure, shortened: as §2
[6] = system: Mus musculus; test: Antiinflammatory activity in Kunming mouse assessed as inhibition of xylene-induced ear edema at 5 mg/kg, po after […]rs; assay type: functional; procedure, shortened: as §2
[7] = system: Mus musculus; test: Gastrointestinal toxicity in mouse assessed as tail bleeding time at 200 mg/kg, po after 45 mins; assay type: organism-based; set-up: dose 200 mg/kg, route oral; settings: in vivo, 0.75 h; procedure, shortened: as §1
[8] = system: Caco-2; test: Ratio of permeability from apical to basolateral side over basolateral to apical side of human Caco-2 cell membrane; assay type: ADME, cell-based
[9] = system: Mus musculus; test: Gastrointestinal toxicity in mouse assessed as tail bleeding time at 200 mg/kg, po after 90 mins; assay type: organism-based; set-up: dose 200 mg/kg, route oral; settings: in vivo, 1.5 h; procedure, shortened: as §1
[10] = Permeability from apical to basolateral side of human Caco-2 cell membrane; assay type: ADME, cell-based
[11] = Inhibition of bovine brain PKC; set-up: species or system Bos taurus
[12] = system: Mus musculus; test: Antiinflammatory activity in Kunming mouse assessed as inhibition of xylene-induced ear edema at 30 mg/kg, po after […]rs; assay type: functional; procedure, shortened: as §2

Papp B→A [2] [nm/s] | Ratio [8] | Papp A→B [10] [nm/s] | IC50 [11] [µM] | Compound | Time [1] [s] | Time [3] [s] | inhibition in vivo at 10 mg/kg [4] [%] | inhibition in vivo at 20 mg/kg [5] [%] | inhibition in vivo at 5 mg/kg [6] [%] | Time [7] [s] | Time [9] [s] | inhibition in vivo at 30 mg/kg [12] [%]
69.6 | 1.87 | 130 | 890 | C[C@@H]1O[C@@H](c2ccc([N+](=O)[O-])cc2)OC[C@H]1N | 117.2 | 118.4 | 58 | 78.5 | 42.3 | 119.2 | 118.9 | –
– | – | – | – | CC(=O)Oc1ccccc1C(=O)O [ASPIRIN] | – | – | – | 40.7 | – | – | – | 40.7
